{
  "source": "ChEMBL document CHEMBL1165845",
  "about": "“Synthesis and biological evaluation of analogues of a novel inhibitor of beta-amyloid secretion” (J Med Chem, 2010)",
  "data": [
    {"tested_on": "H4", "assay": "Induction of alpha-secretase-mediated reduction in amyloid beta secretion in human H4 cells expressing wild type betaAPP695 at 10 uM after 24 hrs […] relative to control", "format": "cell-based", "design": "scale not given: the % may be the effect or the level left", "settings": "not given", "summary_of_the_method": "(§1)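 Serum-starved H4βAPP695wt cells are treated for 24 h with drug in DMSO (0.02% DMSO vehicle control). Total Aβ in conditioned medium is measured by sandwich ELISA with 6E10 capture and 4G8 detection, normalized to lysate protein by BCA. Cytotoxicity is read as total cell protein. Quadruplicate wells in 1-4 independent experiments give the % decrease versus vehicle.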", "units": {"Activity": "%"}, "values": [
      {"smiles": "COc1ccc(CSCCNC(=O)c2c(Cl)cccc2Cl)cc1", "Activity": 1.6},
      {"smiles": "O=C(NCCNC(=O)c1c(Cl)cccc1Cl)c1c(Cl)cccc1Cl", "Activity": 7.6},
      {"smiles": "N#Cc1cccc(CSCCNC(=O)c2c(Cl)cccc2Cl)c1", "Activity": 20},
      {"smiles": "O=C(NCCNC(=O)c1ccccc1F)c1ccccc1F", "Activity": 0.2},
      {"smiles": "O=C(CSCc1c(F)cccc1Cl)NCc1ccccc1Cl", "Activity": 47.8},
      {"smiles": "O=C(NCCSCc1cccc(Cl)c1)c1ccccc1Cl", "Activity": 4.7},
      {"smiles": "CCN(CC)CCCNC(=O)c1c(Cl)cccc1Cl", "Activity": 5.1},
      {"smiles": "O=C(NCCSCc1ccc(Cl)c(Cl)c1)c1ccccc1Cl", "Activity": 0.7},
      {"smiles": "O=C(NCCSCc1cccc(O)c1)c1c(O)cccc1O", "Activity": -22.5},
      {"smiles": "COc1cccc(CS(=O)(=O)CCNC(=O)c2c(Cl)cccc2Cl)c1", "Activity": 5.3},
      {"smiles": "O=C(NCCSCc1ccccc1Cl)c1ccccc1Cl", "Activity": 4},
      {"smiles": "O=C(NCCSCc1cccc([N+](=O)[O-])c1)c1c(Cl)cccc1Cl", "Activity": 58.5},
      {"smiles": "O=C(NCCOCc1ccccc1)c1ccccc1Cl", "Activity": 10.3},
      {"smiles": "O=C(NCCSCc1ccc(Cl)c(Cl)c1)c1ccc(Cl)cc1Cl", "Activity": 4.3},
      {"smiles": "O=C(NCCSCc1cccc(O)c1O)c1c(Cl)cccc1Cl", "Activity": -4.3},
      {"smiles": "O=C(NCCSCc1ccccc1)c1ccccc1", "Activity": -5.7},
      {"smiles": "O=C(NCC[S+]([O-])Cc1cccc(Cl)c1)c1c(Cl)cccc1Cl", "note": "(configuration not stated)", "Activity": 4},
      {"smiles": "O=C(NCCSCc1cccc(F)c1)c1c(Cl)cccc1Cl", "Activity": 10.2},
      {"smiles": "O=C(NCCOCc1cccc(Cl)c1)c1c(Cl)cccc1Cl", "Activity": 10.5},
      {"smiles": "COc1cccc(CSCCNC(=O)c2c(Cl)cccc2OC)c1", "Activity": -2.9},
      {"smiles": "O=C(NCCSCc1ccc(F)cc1)c1c(F)cccc1Cl", "Activity": 27.3},
      {"smiles": "O=C(NCCSCc1cccc(Cl)c1)c1c([N+](=O)[O-])cccc1[N+](=O)[O-]", "Activity": 28.8},
      {"smiles": "O=C(NCCSCc1cccc(Cl)c1)c1c(F)cccc1F", "Activity": 4.9},
      {"smiles": "COc1cccc(OC)c1C(=O)NCCSCc1cccc(Cl)c1", "Activity": -13.1},
      {"smiles": "O=C(NCCCCNC(=O)c1c(Cl)cccc1Cl)c1c(Cl)cccc1Cl", "Activity": 4},
      {"smiles": "O=C(NCCS(=O)(=O)Cc1cccc(Cl)c1)c1c(Cl)cccc1Cl", "Activity": 8.9},
      {"smiles": "N#Cc1c(Cl)cccc1CSCCNC(=O)c1c(Cl)cccc1Cl", "Activity": 48.7},
      {"smiles": "O=C(NCCSCc1cccc(OCCOCCO)c1)c1c(Cl)cccc1Cl", "Activity": 17.4},
      {"smiles": "O=C(NCCSc1ccccc1)c1ccccc1Cl", "Activity": -4.4},
      {"smiles": "O=C(NCCS(=O)(=O)Cc1cccc(O)c1)c1c(Cl)cccc1Cl", "Activity": -10.1},
      {"smiles": "O=C(NCC[S+]([O-])Cc1cccc(O)c1)c1c(Cl)cccc1Cl", "note": "(configuration not stated)", "Activity": -23.7},
      {"smiles": "NC(=O)c1c(Cl)cccc1CSCCNC(=O)c1c(Cl)cccc1Cl", "Activity": 44.7},
      {"smiles": "O=C(NCCSCc1ccc(Cl)cc1)c1c(Cl)cccc1Cl", "Activity": 21.8},
      {"smiles": "CC(C)(CNC(=O)c1c(Cl)cccc1Cl)SCc1ccc(F)cc1", "Activity": 37}
    ]},
    {"tested_on": "H4", "assay": "Induction of alpha-secretase-mediated reduction in amyloid beta secretion in human H4 cells expressing wild type betaAPP695 at 30 uM after 24 hrs […] relative to control", "format": "cell-based", "design": "scale not given: the % may be the effect or the level left", "settings": "not given", "summary_of_the_method": "as §1", "units": {"Activity": "%"}, "values": [
      {"smiles": "COc1ccc(CSCCNC(=O)c2c(Cl)cccc2Cl)cc1", "Activity": 1.1},
      {"smiles": "N#Cc1cccc(CSCCNC(=O)c2c(Cl)cccc2Cl)c1", "Activity": 38.7},
      {"smiles": "O=C(NCCSCc1cccc(O)c1)c1c(O)cccc1O", "Activity": -25.2},
      {"smiles": "COc1cccc(CS(=O)(=O)CCNC(=O)c2c(Cl)cccc2Cl)c1", "Activity": 4.9},
      {"smiles": "O=C(NCCSCc1cccc([N+](=O)[O-])c1)c1c(Cl)cccc1Cl", "Activity": 72.5},
      {"smiles": "O=C(NCCSCc1cccc(O)c1O)c1c(Cl)cccc1Cl", "Activity": 33.1},
      {"smiles": "O=C(NCCSCc1ccccc1)c1ccccc1", "Activity": 5.5},
      {"smiles": "O=C(NCC[S+]([O-])Cc1cccc(Cl)c1)c1c(Cl)cccc1Cl", "note": "(configuration not stated)", "Activity": -16.5},
      {"smiles": "O=C(NCCSCc1cccc(F)c1)c1c(Cl)cccc1Cl", "Activity": 36.1},
      {"smiles": "O=C(NCCOCc1cccc(Cl)c1)c1c(Cl)cccc1Cl", "Activity": -5.1},
      {"smiles": "COc1cccc(CSCCNC(=O)c2c(Cl)cccc2OC)c1", "Activity": -4.7},
      {"smiles": "O=C(NCCSCc1cccc(Cl)c1)c1c([N+](=O)[O-])cccc1[N+](=O)[O-]", "Activity": 52.9},
      {"smiles": "O=C(NCCSCc1cccc(Cl)c1)c1c(F)cccc1F", "Activity": 21.6},
      {"smiles": "COc1cccc(OC)c1C(=O)NCCSCc1cccc(Cl)c1", "Activity": 11.2},
      {"smiles": "O=C(NCCS(=O)(=O)Cc1cccc(Cl)c1)c1c(Cl)cccc1Cl", "Activity": 9.3},
      {"smiles": "N#Cc1c(Cl)cccc1CSCCNC(=O)c1c(Cl)cccc1Cl", "Activity": 52.3},
      {"smiles": "O=C(NCCSCc1cccc(OCCOCCO)c1)c1c(Cl)cccc1Cl", "Activity": 24.3},
      {"smiles": "O=C(NCCS(=O)(=O)Cc1cccc(O)c1)c1c(Cl)cccc1Cl", "Activity": 9.6},
      {"smiles": "O=C(NCC[S+]([O-])Cc1cccc(O)c1)c1c(Cl)cccc1Cl", "note": "(configuration not stated)", "Activity": 15.9},
      {"smiles": "NC(=O)c1c(Cl)cccc1CSCCNC(=O)c1c(Cl)cccc1Cl", "Activity": 49.7},
      {"smiles": "O=C(NCCSCc1ccc(Cl)cc1)c1c(Cl)cccc1Cl", "Activity": 36.5}
    ]},
    {"tested_on": "H4", "assay": "Cytotoxicity against human H4 cells expressing wild type betaAPP695 assessed as decrease in cell protein at 10 uM after 24 hrs", "format": "cell-based", "design": "scale not given: the % may be the effect or the level left", "settings": "h4, 24 h", "summary_of_the_method": "as §1", "units": {"Activity": "%"}, "values": [
      {"smiles": "COc1ccc(CSCCNC(=O)c2c(Cl)cccc2Cl)cc1", "Activity": 6.7},
      {"smiles": "N#Cc1cccc(CSCCNC(=O)c2c(Cl)cccc2Cl)c1", "Activity": -4.8},
      {"smiles": "O=C(NCCSCc1cccc(O)c1)c1c(O)cccc1O", "Activity": 10.5},
      {"smiles": "COc1cccc(CS(=O)(=O)CCNC(=O)c2c(Cl)cccc2Cl)c1", "Activity": 1.2},
      {"smiles": "O=C(NCCSCc1cccc([N+](=O)[O-])c1)c1c(Cl)cccc1Cl", "Activity": 7.5},
      {"smiles": "O=C(NCCSCc1cccc(O)c1O)c1c(Cl)cccc1Cl", "Activity": -4.8},
      {"smiles": "O=C(NCCSCc1ccccc1)c1ccccc1", "Activity": 0.7},
      {"smiles": "O=C(NCC[S+]([O-])Cc1cccc(Cl)c1)c1c(Cl)cccc1Cl", "note": "(configuration not stated)", "Activity": -4.9},
      {"smiles": "O=C(NCCSCc1cccc(F)c1)c1c(Cl)cccc1Cl", "Activity": 2.6},
      {"smiles": "O=C(NCCOCc1cccc(Cl)c1)c1c(Cl)cccc1Cl", "Activity": -9.9},
      {"smiles": "COc1cccc(CSCCNC(=O)c2c(Cl)cccc2OC)c1", "Activity": 1.9},
      {"smiles": "O=C(NCCSCc1cccc(Cl)c1)c1c([N+](=O)[O-])cccc1[N+](=O)[O-]", "Activity": 0.1},
      {"smiles": "O=C(NCCSCc1cccc(Cl)c1)c1c(F)cccc1F", "Activity": 5.1},
      {"smiles": "COc1cccc(OC)c1C(=O)NCCSCc1cccc(Cl)c1", "Activity": 7.1},
      {"smiles": "O=C(NCCS(=O)(=O)Cc1cccc(Cl)c1)c1c(Cl)cccc1Cl", "Activity": -2.2},
      {"smiles": "N#Cc1c(Cl)cccc1CSCCNC(=O)c1c(Cl)cccc1Cl", "Activity": 3.5},
      {"smiles": "O=C(NCCSCc1cccc(OCCOCCO)c1)c1c(Cl)cccc1Cl", "Activity": -7.3},
      {"smiles": "O=C(NCCS(=O)(=O)Cc1cccc(O)c1)c1c(Cl)cccc1Cl", "Activity": 7.7},
      {"smiles": "O=C(NCC[S+]([O-])Cc1cccc(O)c1)c1c(Cl)cccc1Cl", "note": "(configuration not stated)", "Activity": 2.8},
      {"smiles": "NC(=O)c1c(Cl)cccc1CSCCNC(=O)c1c(Cl)cccc1Cl", "Activity": 2.5},
      {"smiles": "O=C(NCCSCc1ccc(Cl)cc1)c1c(Cl)cccc1Cl", "Activity": -6.4}
    ]},
    {"tested_on": "H4", "assay": "Cytotoxicity against human H4 cells expressing wild type betaAPP695 assessed as decrease in cell protein at 30 uM after 24 hrs", "format": "cell-based", "design": "scale not given: the % may be the effect or the level left", "settings": "h4, 24 h", "summary_of_the_method": "as §1", "units": {"Activity": "%"}, "values": [
      {"smiles": "COc1ccc(CSCCNC(=O)c2c(Cl)cccc2Cl)cc1", "Activity": 12.7},
      {"smiles": "N#Cc1cccc(CSCCNC(=O)c2c(Cl)cccc2Cl)c1", "Activity": 4.3},
      {"smiles": "O=C(NCCSCc1cccc(O)c1)c1c(O)cccc1O", "Activity": 14.3},
      {"smiles": "COc1cccc(CS(=O)(=O)CCNC(=O)c2c(Cl)cccc2Cl)c1", "Activity": 8.9},
      {"smiles": "O=C(NCCSCc1cccc([N+](=O)[O-])c1)c1c(Cl)cccc1Cl", "Activity": 24.6},
      {"smiles": "O=C(NCCSCc1cccc(O)c1O)c1c(Cl)cccc1Cl", "Activity": 14},
      {"smiles": "O=C(NCCSCc1ccccc1)c1ccccc1", "Activity": -4.1},
      {"smiles": "O=C(NCC[S+]([O-])Cc1cccc(Cl)c1)c1c(Cl)cccc1Cl", "note": "(configuration not stated)", "Activity": 7.3},
      {"smiles": "O=C(NCCSCc1cccc(F)c1)c1c(Cl)cccc1Cl", "Activity": 3.7},
      {"smiles": "O=C(NCCOCc1cccc(Cl)c1)c1c(Cl)cccc1Cl", "Activity": 4.2},
      {"smiles": "COc1cccc(CSCCNC(=O)c2c(Cl)cccc2OC)c1", "Activity": 9.3},
      {"smiles": "O=C(NCCSCc1cccc(Cl)c1)c1c([N+](=O)[O-])cccc1[N+](=O)[O-]", "Activity": 17.8},
      {"smiles": "O=C(NCCSCc1cccc(Cl)c1)c1c(F)cccc1F", "Activity": 8.1},
      {"smiles": "COc1cccc(OC)c1C(=O)NCCSCc1cccc(Cl)c1", "Activity": -0.6},
      {"smiles": "O=C(NCCS(=O)(=O)Cc1cccc(Cl)c1)c1c(Cl)cccc1Cl", "Activity": -3.8},
      {"smiles": "N#Cc1c(Cl)cccc1CSCCNC(=O)c1c(Cl)cccc1Cl", "Activity": 1.3},
      {"smiles": "O=C(NCCSCc1cccc(OCCOCCO)c1)c1c(Cl)cccc1Cl", "Activity": 6.1},
      {"smiles": "O=C(NCCS(=O)(=O)Cc1cccc(O)c1)c1c(Cl)cccc1Cl", "Activity": 4.4},
      {"smiles": "O=C(NCC[S+]([O-])Cc1cccc(O)c1)c1c(Cl)cccc1Cl", "note": "(configuration not stated)", "Activity": 4.4},
      {"smiles": "NC(=O)c1c(Cl)cccc1CSCCNC(=O)c1c(Cl)cccc1Cl", "Activity": -5.6},
      {"smiles": "O=C(NCCSCc1ccc(Cl)cc1)c1c(Cl)cccc1Cl", "Activity": 3}
    ]}
  ]
}
